Measured values taken from ChEMBL document CHEMBL1833790, “N-(2-{3-[3,5-bis(trifluoromethyl)phenyl]ureido}ethyl)-glycyrrhetinamide (6b): a novel anticancer glycyrrhetinic acid derivative that targets the proteasome and displays anti-kinase activity” (J Med Chem, 2011).
Active and inactive are the calls of the source. The rule behind the calls is not given here.

Experiments:
[1] = molecular target: T1, Peroxisome proliferator-activated receptor gamma (Homo sapiens) (UniProt P37231); experiment: Inhibition of PPARgamma activity in human U373 cells at 25 uM after 6 hrs by spectrophotometric analysis relative to control; type: cell-based; conditions: U-373MG ATCC
T1 sequence (whole entry): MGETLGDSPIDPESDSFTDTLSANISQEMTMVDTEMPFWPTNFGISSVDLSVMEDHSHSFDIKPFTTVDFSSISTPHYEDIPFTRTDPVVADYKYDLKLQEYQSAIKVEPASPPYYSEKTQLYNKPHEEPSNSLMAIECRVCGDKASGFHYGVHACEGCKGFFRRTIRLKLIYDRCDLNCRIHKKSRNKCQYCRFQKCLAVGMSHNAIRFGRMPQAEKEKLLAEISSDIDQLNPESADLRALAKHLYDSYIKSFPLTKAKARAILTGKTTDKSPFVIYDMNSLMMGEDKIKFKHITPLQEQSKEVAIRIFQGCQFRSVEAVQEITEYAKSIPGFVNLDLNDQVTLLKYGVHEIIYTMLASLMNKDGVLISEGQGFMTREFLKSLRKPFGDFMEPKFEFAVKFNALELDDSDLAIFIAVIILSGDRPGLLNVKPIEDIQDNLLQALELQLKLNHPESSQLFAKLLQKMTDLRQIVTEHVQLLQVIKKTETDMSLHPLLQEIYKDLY
How it was run: (§1)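 Human U373 glioblastoma cells exposed to compound for 6 h, then detached with trypsin. Nuclear extracts prepared by hypotonic lysis with Nonidet P-40 and extraction buffer with protease inhibitor, clarified at 14 000 g, 4 °C. Extracts bound overnight at 4 °C in a PPAR-γ transcription factor ELISA kit, with primary antibody then HRP anti-rabbit. Absorbance read at 450 nm; triplicates, mean ± SD versus control.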

U-373MG ATCC [2] = experiment: Activation of chymotrypsin-like activity of 20S proteasome in human U373 cells at 25 uM after 2 days by bioluminescence assay; type: cell-based
How it was run: (§2)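 Chymotrypsin-like site, substrate Suc-LLVY-Glo. U373 cells were seeded at 5000 cells/mL for 48 h and exposed two days. After a PBS wash and 0.025% digitonin permeabilisation, Proteasome-Glo reagent was added. Bioluminescence was read after 10 min dark incubation. Triplicates, normalised by a concurrent MTT viability assay run in identical conditions.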

U-373MG ATCC [3] = experiment: Inhibition of trypsin-like activity of 20S proteasome in human U373 cells at 25 uM after 2 days by bioluminescence assay; type: cell-based
How it was run: (§3)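 U373 GBM cells seeded at 5000 cells/mL and grown 48 h, then treated for two days. Cells washed in PBS and permeabilised with 0.025% digitonin. Proteasome-Glo reagent added with Suc-LLVY-Glo (chymotrypsin-like), Z-LRR-Glo (trypsin-like) or Z-nLPnLD-Glo (caspase-like) substrate. Luminescence read after 10 min in the dark and normalised to a parallel MTT viability assay; triplicates. MG-132 at 0.5 μM used as reference.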

U-373MG ATCC [4] = experiment: Activation of caspase-like activity of 20S proteasome in human U373 cells at 25 uM after 2 days by bioluminescence assay; type: cell-based
How it was run: (§4)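 Caspase-like site, substrate Z-nLPnLD-Glo. U373 cells were plated at 5000 cells/mL for 48 h, then treated two days. Cells were PBS-washed and permeabilised with 0.025% digitonin before Proteasome-Glo reagent was added. Luminescence was read after 10 min in the dark. Triplicates, normalised to a parallel MTT viability assay under identical conditions.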

[5] = Chemical stability of the compound in MEM cell culture medium after 7 days by HPLC analysis; type: physicochemical; conditions: read-out: Stability
How it was run: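 Compound incubated in MEM culture medium at 37 °C for 7 days, then analysed by HPLC on RX-C8 (5 μm) column with MeOH–water 90:10 (0.1% TFA), diode-array detection. Expressed as % of incubated compound recovered.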

A549 = experiment: Growth inhibition in apoptosis-resistant human A549 after 3 days by MTT assay; type: functional; conditions: A549, 72 h
How it was run: (§5)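 Cells grown in RPMI with 10% heat-inactivated FCS, 4 mM glutamine, gentamicin and penicillin–streptomycin. Drug exposure 3 days, growth read by MTT colorimetric assay. Nine concentrations from 0.01 to 100 μM in semilog steps, six replicates each; IC50 derived per cell line.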

SK-MEL-28 = experiment: Growth inhibition in apoptosis-resistant human SK-MEL-28 after 3 days by MTT assay; type: functional; conditions: SK-MEL-28, 72 h; how it was run: as §5
T98G = experiment: Growth inhibition in apoptosis-resistant human T98G after 3 days by MTT assay; type: functional; conditions: 72 h; how it was run: as §5
[6] = Growth inhibition in apoptosis-resistant human U373 after 3 days by MTT assay; type: functional, U-373MG ATCC; conditions: U373 MG, 72 h; how it was run: as §5
Hs 683 = experiment: Growth inhibition in apoptosis-sensitive human Hs683 after 3 days by MTT assay; type: functional; conditions: Hs 683, 72 h; how it was run: as §5
PC-3 = experiment: Growth inhibition in apoptosis-sensitive human PC3 after 3 days by MTT assay; type: functional; conditions: PC-3, 72 h; how it was run: as §5
MCF7 = experiment: Growth inhibition in apoptosis-sensitive human MCF7 after 3 days by MTT assay; type: functional; conditions: MCF7, 72 h; how it was run: as §5
B16-F10 = experiment: Growth inhibition in mouse B16F10 after 3 days by MTT assay; type: functional; conditions: B16-F10, 72 h; how it was run: as §5
[7] = molecular target: T1, Peroxisome proliferator-activated receptor gamma (Homo sapiens); experiment: Inhibition of PPARgamma activity in human U373 cells at 30 uM after 6 hrs by spectrophotometric analysis relative to control; type: cell-based; conditions: U-373MG ATCC; how it was run: as §1
U-373MG ATCC [8] = experiment: Activation of chymotrypsin-like activity of 20S proteasome in human U373 cells at 30 uM after 2 days by bioluminescence assay; type: cell-based; how it was run: as §2
U-373MG ATCC [9] = experiment: Inhibition of trypsin-like activity of 20S proteasome in human U373 cells at 30 uM after 2 days by bioluminescence assay; type: cell-based; how it was run: as §3
U-373MG ATCC [10] = experiment: Activation of caspase-like activity of 20S proteasome in human U373 cells at 30 uM after 2 days by bioluminescence assay; type: cell-based; how it was run: as §4
[11] = molecular target: T1, Peroxisome proliferator-activated receptor gamma (Homo sapiens); experiment: Inhibition of PPARgamma activity in human U373 cells at 80 uM after 6 hrs by spectrophotometric analysis relative to control; type: cell-based; conditions: U-373MG ATCC; how it was run: as §1
U-373MG ATCC [12] = experiment: Activation of chymotrypsin-like activity of 20S proteasome in human U373 cells at 80 uM after 2 days by bioluminescence assay; type: cell-based; how it was run: as §2
U-373MG ATCC [13] = experiment: Inhibition of trypsin-like activity of 20S proteasome in human U373 cells at 80 uM after 2 days by bioluminescence assay; type: cell-based; how it was run: as §3
U-373MG ATCC [14] = experiment: Activation of caspase-like activity of 20S proteasome in human U373 cells at 80 uM after 2 days by bioluminescence assay; type: cell-based; how it was run: as §4
[15] = molecular target: T1, Peroxisome proliferator-activated receptor gamma (Homo sapiens); experiment: Inhibition of PPARgamma activity in human U373 cells at 60 uM after 6 hrs by spectrophotometric analysis relative to control; type: cell-based; conditions: U-373MG ATCC; how it was run: as §1
U-373MG ATCC [16] = experiment: Inhibition of trypsin-like activity of 20S proteasome in human U373 cells at 60 uM after 2 days by bioluminescence assay; type: cell-based; how it was run: as §3
U-373MG ATCC [17] = experiment: Activation of chymotrypsin-like activity of human proteasome in U373 at 60 uM after 2 days by bioluminescence assay; type: cell-based; how it was run: as §2
U-373MG ATCC [18] = experiment: Activation of caspase-like activity of 20S proteasome in human U373 cells at 60 uM after 2 days by bioluminescence assay; type: cell-based; how it was run: as §4
[19] = molecular target: T1, Peroxisome proliferator-activated receptor gamma (Homo sapiens); experiment: Inhibition of PPARgamma activity in human U373 cells at 70 uM after 6 hrs by spectrophotometric analysis relative to control; type: cell-based; conditions: U-373MG ATCC; how it was run: as §1
U-373MG ATCC [20] = experiment: Activation of chymotrypsin-like activity of 20S proteasome in human U373 cells at 70 uM after 2 days by bioluminescence assay; type: cell-based; how it was run: as §2
U-373MG ATCC [21] = experiment: Inhibition of trypsin-like activity of 20S proteasome in human U373 cells at 70 uM after 2 days by bioluminescence assay; type: cell-based; how it was run: as §3
U-373MG ATCC [22] = experiment: Activation of caspase-like activity of 20S proteasome in human U373 cells at 70 uM after 2 days by bioluminescence assay; type: cell-based; how it was run: as §4

remaining at 168 h [5] [%] | GI50 (A549) [µM] | GI50 (SK-MEL-28) [µM] | GI50 (PC-3) [µM] | GI50 (MCF7) [µM] | GI50 (B16-F10) [µM] | Structure (SMILES) | GI50 (T98G) [µM] | GI50 [6] [µM] | GI50 (Hs 683) [µM] | also measured
89 | 42 | 32 | 36 | 28 | 23 | COC(=O)[C@@]1(C)CC[C@]2(C)CC[C@]3(C)C(=CC(=O)[C@@H]4[C@@]5(C)C=C(I)C(=O)C(C)(C)[C@@H]5CC[C@]43C)[C@@H]2C1 | 6 | 42 | 48 | inhibition [7]: Active; Activity (U-373MG ATCC [8]): Active; inhibition (U-373MG ATCC [9]): Active; Activity (U-373MG ATCC [10]): Active
93 | > 100 | > 100 | 52 | 56 | 49 | COc1ccc(CCNC(=O)[C@@]2(C)CC[C@]3(C)CC[C@]4(C)C(=CC(=O)[C@@H]5[C@@]6(C)CCC(=O)C(C)(C)[C@@H]6CC[C@]54C)[C@@H]3C2)cc1 | > 100 | 69 | 91 | inhibition [11]: Active; Activity (U-373MG ATCC [12]): Active; inhibition (U-373MG ATCC [13]): Active; Activity (U-373MG ATCC [14]): Active
94 | 40 | > 100 | 43 | 38 | 31 | COc1ccc2[nH]cc(CCNC(=O)[C@@]3(C)CC[C@]4(C)CC[C@]5(C)C(=CC(=O)[C@@H]6[C@@]7(C)CC[C@H](O)C(C)(C)[C@@H]7CC[C@]65C)[C@@H]4C3)c2c1 | > 100 | 75 | 57 | inhibition [19]: Active; Activity (U-373MG ATCC [20]): Active; inhibition (U-373MG ATCC [21]): Active; Activity (U-373MG ATCC [22]): Active

More lines, now with the values behind:

Structure (SMILES) | remaining at 168 h [5] [%] | GI50 (A549) [µM] | GI50 (SK-MEL-28) [µM] | GI50 (PC-3) [µM] | GI50 (MCF7) [µM] | GI50 (B16-F10) [µM] | GI50 (T98G) [µM] | GI50 [6] [µM] | GI50 (Hs 683) [µM] | also measured
CC1(C)[C@@H](O)CC[C@]2(C)[C@H]3C(=O)C=C4[C@@H]5C[C@@](C)(C(=O)NCCNC(=S)Nc6ccccc6)CC[C@]5(C)CC[C@@]4(C)[C@]3(C)CC[C@@H]12 | 94 | 31 | 38 | 9 | 30 | 34 | 25 | 29 | 8 | inhibition [1]: Active; Activity (U-373MG ATCC [2]): Active; inhibition (U-373MG ATCC [3]): Active; Activity (U-373MG ATCC [4]): Active
COc1ccc(CCNC(=O)[C@@]2(C)CC[C@]3(C)CC[C@]4(C)C(=CC(=O)[C@@H]5[C@@]6(C)CC[C@H](O)C(C)(C)[C@@H]6CC[C@]54C)[C@@H]3C2)cc1OC | 86 | 52 | > 100 | 34 | 34 | 37 | 91 | 43 | 59 | inhibition [15]: Active; inhibition (U-373MG ATCC [16]): Active; Activity (U-373MG ATCC [17]): Active; Activity (U-373MG ATCC [18]): Active
